{"source": "paper PMC4561054", "about": "(Drugs in R&D, 2015)", "key": {"[1]": {"details": "cited from earlier work"}, "[2]": {"details": "cited from earlier work", "remark": "listed apart in the source"}, "[3]": {"system": "HCV genotype 1", "details": "COSMOS; simeprevir plus sofosbuvir with or without ribavirin; cited from earlier work"}, "[4]": {"details": "preclinical studies; cited from earlier work"}, "[5]": {"system": "HCV genotype 1", "details": "treatment-naïve patients, simeprevir plus ribavirin and pegylated interferon, cited from earlier work"}, "[6]": {"type": "in vivo, human", "details": "for half-life: both, human, plasma, oral, 150 mg, Mean half-life", "procedure,_shortened": "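Severe renal impairment (eGFR ≤29 mL/min/1.73 m2) versus matched normal-function subjects (eGFR ≥80), n = 8 each. Oral 150 mg test compound capsule daily, fed, for 7 days; Day 7 dose given after ≥10-h fast plus standard breakfast. Plasma drawn pre-dose Days 5–6 and on Day 7 at 0–72 h; LC-MS/MS. Noncompartmental Cmin, Cmax and AUC24 taken on log scale. Linear mixed-effects model gave LS means and 90 % CI of group difference.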"}, "[7]": {"test": "Safety evaluation, Study 1", "type": "in vivo, human", "procedure,_shortened": "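Six healthy male nonsmokers (18–55 y) given one oral 200-mg dose of radiolabelled test compound in polyethylene glycol 400, fed. Safety covered subject-reported AEs, hematology, biochemistry, coagulation, urinalysis and electrocardiogram. Descriptive statistics only.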"}, "[8]": {"test": "14C-simeprevir mass balance study", "type": "in vivo, human", "details": "as summarised in Discussion", "procedure,_shortened": "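Healthy adult males (18–55 y, BMI 18.0–30.0 kg/m2, nonsmokers). Single oral 200-mg dose of 14C-labelled plus unlabelled test compound in polyethylene glycol 400, fed, 1.85 MBq total. Urine pooled at 0–8, 8–16, 16–24, 24–36 and 36–48 h, then every 24 h. Every stool collected until ≥Day 8, <2 % of dose excreted per 24 h, and ≥7 stools. Radioactivity read by […] and expressed as % of dose; six subjects.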"}, "[9]": {"test": "Safety and tolerability, Study 2", "type": "in vivo, human", "procedure,_shortened": "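Non-HCV-infected adults (18–70 y). Severe renal impairment group had MDRD eGFR ≤29 mL/min/1.73 m2 and no dialysis. Controls had eGFR ≥80 and were matched for sex, race, age and BMI. All took 150 mg test compound orally daily, fed, for 7 days. Subject-reported AEs recorded; hematology/biochemistry on Days 1, 3, 5, 7 and 8; urinalysis and ECG on Days 1 and 7.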"}, "[10]": {"details": "cited from earlier work", "remark": "listed apart in the source"}, "[11]": {"system": "plasma proteins", "test": "Unbound simeprevir in plasma", "type": "in vitro ADME, human", "procedure,_shortened": "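Subjects with severe renal impairment or matched normal renal function, given 150 mg test compound orally daily for 7 days. Blood drawn pre-dose and 4 h post-dose. Unbound concentration measured by dialysis, then liquid scintillation counting of spiked tritiated test compound. Mean and SD reported per time point, plus fraction unbound.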"}, "[12]": {"details": "14C-daclatasvir excretion study"}, "[13]": {"details": "moderate to severe renal impairment vs healthy, single 400-mg dose"}, "[14]": {"details": "whole study period, six healthy subjects"}, "[15]": {"details": "renal impairment group, treatment phase"}, "[16]": {"details": "subject with rhabdomyolysis (also on high-dose fenofibrate), Day 9"}}, "note": "“And” between values parts separate entries of the source, which are not always exact repeats. Identical values can stand only once. “Also recorded” adds a separate entry of the source. Like-named read-outs stand apart in the source and are kept apart here."}
{"smiles": "COC(=O)N[C@H](C(=O)N1CCC[C@H]1c1nc(-c2ccc(-c3ccc(-c4c[nH]c([C@@H]5CCCN5C(=O)[C@@H](NC(=O)OC)C(C)C)n4)cc3)cc2)c[nH]1)C(C)C", "note": "[daclatasvir]", "values": [{"measurement": "Recovery from the feces", "setting": "[1]; [12]", "value": 88, "unit": "%"}, {"measurement": "Total radioactivity dose eliminated in urine", "setting": "[1]; [12]", "value": 6.6, "unit": "%"}, {"measurement": "Renal excretion", "setting": "[1]", "value": "< 10", "unit": "%"}, {"measurement": "Increase in AUCinf", "setting": "[2]; ESRD", "value": "~51", "unit": "%"}, {"measurement": "Increase in AUCinf", "setting": "[2]; moderate renal impairment", "value": "approximately 18%"}, {"measurement": "Increase in AUCinf", "setting": "[2]; severe renal impairment", "value": "~39", "unit": "%"}]}
{"smiles": "NC(=O)c1ncn([C@@H]2O[C@H](CO)[C@@H](O)[C@H]2O)n1", "note": "[ribavirin]", "values": [{"measurement": "Radioactivity excreted in the urine", "setting": "[1]; 600-mg 14C-ribavirin dose", "value": 61, "unit": "%"}, {"measurement": "Decrease in apparent clearance", "setting": "[2]; [13]", "value": "50–75%"}, {"measurement": "Increase in AUC", "setting": "[2]; [13]", "value": "two- to three-fold increase"}]}
{"smiles": "COc1ccc2c(O[C@@H]3C[C@H]4C(=O)N[C@]5(C(=O)NS(=O)(=O)C6CC6)C[C@H]5/C=C\\CCCCN(C)C(=O)[C@@H]4C3)cc(-c3nc(C(C)C)cs3)nc2c1C", "note": "[simeprevir]", "values": [{"measurement": "SVR rates", "setting": "[3]", "value": "92–94%"}, {"measurement": "Tissue distribution", "setting": "[4]", "value": "predominately distributed to the liver and intestines with low distribution (similar or less than plasma) to the kidneys"}, {"measurement": "SVR rate", "setting": "[5]; QUEST-1", "value": 80, "unit": "%"}, {"measurement": "SVR rate", "setting": "[5]; QUEST-2", "value": 81, "unit": "%"}, {"measurement": "AUC24h higher in severe renal impairment compared with healthy subjects", "setting": "[6]; based on LS mean ratio, Day 7", "value": 62, "unit": "%"}, {"measurement": "Cmax higher in severe renal impairment compared with healthy subjects", "setting": "[6]; based on LS mean ratio, Day 7", "value": 34, "unit": "%"}, {"measurement": "half-life", "setting": "[6]; healthy subjects", "value": 16.7, "unit": "h"}, {"measurement": "half-life", "setting": "[6]; subjects with severe renal impairment", "value": 24, "unit": "h"}, {"measurement": "Deaths or AEs resulting in permanent premature discontinuation", "setting": "[7]; Study 1", "value": "No deaths or AEs resulting in permanent premature discontinuation from the study occurred"}, {"measurement": "Dry mouth, subjects", "setting": "[7]; [14]", "value": "one subject"}, {"measurement": "Increased ALT and AST levels, subjects", "setting": "[7]; [14]", "value": "two subjects"}, {"measurement": "Prolonged aPTT, subjects", "setting": "[7]; [14]", "value": "two subjects"}, {"measurement": "Subjects with at least one AE", "setting": "[7]; whole study period, six healthy subjects, single 200-mg dose", "value": "five subjects"}, {"measurement": "14C-simeprevir excreted in the urine", "setting": "[8]", "value": "< 2", "unit": "%"}, {"measurement": "Deaths or AEs resulting in permanent premature discontinuation of simeprevir", "setting": "[9]; Study 2", "value": "No deaths or AEs resulting in permanent premature discontinuation of simeprevir occurred"}, {"measurement": "Severity of most AEs", "setting": "[9]; Study 2, both groups", "value": "grade I or II; also recorded: grade 1 or 2"}, {"measurement": "Subjects with at least one AE", "setting": "[9]; control group, treatment phase", "value": 12.5, "unit": "%"}, {"measurement": "Subjects with at least one AE", "setting": "[9]; control group, whole study period", "value": 37.5, "unit": "%"}, {"measurement": "Severity of rhabdomyolysis", "setting": "[9]; one subject of renal impairment group, also receiving fenofibrate", "value": "grade 3"}, {"measurement": "Subjects with at least one AE", "setting": "[9]; [15]", "value": 50, "unit": "%"}, {"measurement": "Subjects with hyperbilirubinemia", "setting": "[9]; [15]", "value": 12.5, "unit": "%"}, {"measurement": "Subjects with hypertension", "setting": "[9]; [15]", "value": 12.5, "unit": "%"}, {"measurement": "Subjects with increased blood alkaline phosphatase", "setting": "[9]; [15]", "value": 12.5, "unit": "%"}, {"measurement": "Subjects with myalgia", "setting": "[9]; [15]", "value": 12.5, "unit": "%"}, {"measurement": "Subjects with rhabdomyolysis", "setting": "[9]; [15]", "value": 12.5, "unit": "%"}, {"measurement": "Subjects with at least one AE", "setting": "[9]; renal impairment group, whole study period", "value": 50, "unit": "%"}, {"measurement": "Relatedness of rhabdomyolysis and myalgia (investigator)", "setting": "[9]; same subject, also taking high-dose fenofibrate", "value": "probably related to simeprevir"}, {"measurement": "Creatine kinase level", "setting": "[9]; [16]", "value": 96.76, "unit": "μkat/L"}, {"measurement": "Creatine kinase muscle brain fraction levels", "setting": "[9]; [16]", "value": "20.84 µg/L and 19.45 µg/L"}, {"measurement": "Myoglobin levels", "setting": "[9]; [16]", "value": "1200 µg/L and 1475 µg/L and 1476 µg/L"}, {"measurement": "half-life", "setting": "[10]; HCV-infected subjects with normal renal function", "value": 41, "unit": "h"}, {"measurement": "AUC (range of concentrations observed in phase III studies)", "setting": "[10]; HCV-infected subjects without renal impairment", "value": "4848–449,185 ng·h/mL"}, {"measurement": "Concentrations in subjects with HCV infection compared with non-HCV-infected subjects", "setting": "[10]", "value": "two- to three-fold higher"}, {"measurement": "Mean unbound plasma concentration", "setting": "[11]; matched healthy subjects, 4 h post-dose, SD 0.2574", "value": 0.2714}, {"measurement": "Mean unbound plasma concentration", "setting": "[11]; matched healthy subjects, pre-dose, SD 0.1567", "value": 0.1142}, {"measurement": "Mean unbound plasma concentration", "setting": "[11]; subjects with renal impairment, 4 h post-dose", "value": "0.4216 (SD 0.3319)"}, {"measurement": "Mean unbound plasma concentration", "setting": "[11]; subjects with renal impairment, pre-dose", "value": "0.2892 (SD 0.4411)"}]}
{"smiles": "CC(C)OC(=O)[C@H](C)N[P@](=O)(OC[C@H]1O[C@@H](n2ccc(=O)[nH]c2=O)[C@](C)(F)[C@@H]1O)Oc1ccccc1", "note": "[sofosbuvir]", "values": [{"measurement": "14C-sofosbuvir recovered from the urine", "setting": "[1]; 400-mg 14C-sofosbuvir dose", "value": 80, "unit": "%"}, {"measurement": "Increase in AUCinf", "setting": "[2]; mild renal impairment vs normal renal function, single 400-mg dose", "value": 61, "unit": "%"}, {"measurement": "Increase in AUCinf", "setting": "[2]; moderate renal impairment vs normal renal function, single 400-mg dose", "value": 107, "unit": "%"}, {"measurement": "Increase in AUCinf", "setting": "[2]; severe renal impairment vs normal renal function, single 400-mg dose", "value": 171, "unit": "%"}]}
